Experimental data from ChEMBL document CHEMBL4033777, “Next-Generation Hypoxic Cell Radiosensitizers: Nitroimidazole Alkylsulfonamides” (J Med Chem, 2018).
In brackets after ≈: the same amount, converted by molar mass.

Columns and labels:
[1] = Solubility of the compound in alphaMEM containing 5% FCS and 1% DMSO by HPLC analysis; type: physicochemical
Outline: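 Saturated drug solutions were incubated at 37 °C in αMEM with 5% FCS and 1% DMSO. Dissolved drug was quantified by HPLC.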

[2] = tested on: HCT-116; assay: Cytotoxicity against human HCT116 cells incubated for 4 hrs under anaerobic condition measured after 5 days by sulforhodamine B assay; type: functional, cell-based
Outline: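 STR-authenticated, mycoplasma-free HCT116 cells in αMEM + 5% FCS were seeded at 700 cells/well and allowed 2 h to attach. Drug was added from DMSO stocks (<1% DMSO) in serial 3-fold dilutions for 4 h, oxic or anoxic (Pd-catalyst anaerobic chamber, medium pre-equilibrated ≥3 days). After washing, cells regrew for 5 days before SRB staining and IC50 determination.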

[3] = tested on: HCT-116; assay: Hypoxic cytotoxicity ratio of IC50 for human HCT116 cells under oxic condition to IC50 for human HCT116 cells under anoxic condition
Outline: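 HCT116 cells, 700 per well and attached 2 h, got a 4 h exposure to 3-fold serial dilutions (<1% DMSO) under air or in a Pd-catalyst anaerobic chamber with pre-equilibrated medium. Cells were washed, regrown 5 days, and stained with sulforhodamine B to give IC50. HCR = oxic IC50 / anoxic IC50.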

[4] = tested on: HCT-116; assay: Hypoxia radiosensitization activity in human HCT116 cells assessed as survival ratio by measuring ratio of cell survival with 15 Gy radiation in absence to presence of compound at anoxic IC50 preincubated for 1 hr followed by 15 Gy irradiation measured after 10 days by methylene blue staining-based cell counting method; type: functional
Outline: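 Anoxic HCT116 cells were seeded at 10^5/well and treated at the anoxic IC50 concentration for 1 h at room temperature. They were irradiated with 15 Gy (60Co, ~2 Gy/min) in a sealed steel box, then plated clonogenically. Colonies of >50 cells were counted […]. SR15 = survival with radiation / survival with drug + radiation.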

[5] = tested on: HCT-116; assay: Hypoxia radiosensitization activity in human HCT116 cells assessed as sensitizer enhancement ratio by measuring ratio of radiation dose for 1% survival in absence to presence of compound at 4.39 mM preincubated for 1 hr followed by irradiation measured after 10 days by methylene blue staining-based cell counting method; type: functional
[6] = tested on: HCT-116; assay: Hypoxia radiosensitization activity in human HCT116 cells assessed as sensitizer enhancement ratio by measuring ratio of radiation dose for 1% survival in absence to presence of compound at 4.39 mM preincubated for 1 hr followed by irradiation measured after 10 days by methylene blue staining-based cell counting method relative to misonidazole; type: functional
[7] = tested on: HCT-116; assay: Hypoxia radiosensitization activity in human HCT116 cells assessed as survival ratio by measuring ratio of cell survival with radiation in absence to presence of compound at 4.39 mM preincubated for 1 hr followed by 6 to 29 Gy irradiation measured after 10 days by methylene blue staining-based cell counting method; type: functional
[8] = tested on: HCT-116; assay: Hypoxia radiosensitization activity in human HCT116 cells assessed as survival ratio by measuring ratio of cell survival with radiation in absence to presence of compound at 4.39 mM preincubated for 1 hr followed by 6 to 29 Gy irradiation measured after 10 days by methylene blue staining-based cell counting method relative to misonidazole; type: functional
[9] = Electrophilicity of the compound in pH 7 phosphate buffer assessed as one-electron reduction potential
Outline: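 The one-electron reduction potential was set by pulse radiolysis equilibria at pH 7.0 (2.5 mM phosphate), established within 20 µs against benzylviologen, methylviologen or triquat. ΔE came from equilibrium constants via the Nernst equation, at three concentration ratios and 22 ± 2 °C.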

[10] = tested on: HCT-116; assay: Cytotoxicity against human HCT116 cells at anoxic IC50 incubated for 1 hr at 21 degC by clonogenic survival assay; conditions: hct-116, 1 h
[11] = tested on: HCT-116; assay: Hypoxia radiosensitization activity in human HCT116 cells assessed as sensitizer enhancement ratio by measuring ratio of radiation dose for 1% survival in absence to presence of compound at 5 mM preincubated for 1 hr followed by irradiation measured after 10 days by methylene blue staining-based cell counting method; type: functional
[12] = tested on: HCT-116; assay: Hypoxia radiosensitization activity in human HCT116 cells assessed as sensitizer enhancement ratio by measuring ratio of radiation dose for 1% survival in absence to presence of compound at 5 mM preincubated for 1 hr followed by irradiation measured after 10 days by methylene blue staining-based cell counting method relative to misonidazole; type: functional
[13] = tested on: HCT-116; assay: Hypoxia radiosensitization activity in human HCT116 cells assessed as survival ratio by measuring ratio of cell survival with radiation in absence to presence of compound at 5 mM preincubated for 1 hr followed by 6 to 29 Gy irradiation measured after 10 days by methylene blue staining-based cell counting method; type: functional
[14] = tested on: HCT-116; assay: Hypoxia radiosensitization activity in human HCT116 cells assessed as survival ratio by measuring ratio of cell survival with radiation in absence to presence of compound at 5 mM preincubated for 1 hr followed by 6 to 29 Gy irradiation measured after 10 days by methylene blue staining-based cell counting method relative to misonidazole; type: functional
[15] = tested on: HCT-116; assay: Hypoxia radiosensitization activity in human HCT116 cells assessed as survival ratio by measuring ratio of cell survival with radiation in absence to presence of compound at 0.52 mM preincubated for 1 hr followed by 6 to 29 Gy irradiation measured after 10 days by methylene blue staining-based cell counting method; type: functional
[16] = tested on: HCT-116; assay: Hypoxia radiosensitization activity in human HCT116 cells assessed as survival ratio by measuring ratio of cell survival with radiation in absence to presence of compound at 0.52 mM preincubated for 1 hr followed by 6 to 29 Gy irradiation measured after 10 days by methylene blue staining-based cell counting method relative to misonidazole; type: functional
[17] = tested on: HCT-116; assay: Hypoxia radiosensitization activity in human HCT116 cells assessed as survival ratio by measuring ratio of cell survival with radiation in absence to presence of compound at 1.34 mM preincubated for 1 hr followed by 6 to 29 Gy irradiation measured after 10 days by methylene blue staining-based cell counting method; type: functional
[18] = tested on: HCT-116; assay: Hypoxia radiosensitization activity in human HCT116 cells assessed as survival ratio by measuring ratio of cell survival with radiation in absence to presence of compound at 1.34 mM preincubated for 1 hr followed by 6 to 29 Gy irradiation measured after 10 days by methylene blue staining-based cell counting method relative to misonidazole; type: functional
[19] = tested on: HCT-116; assay: Hypoxia radiosensitization activity in human HCT116 cells assessed as survival ratio by measuring ratio of cell survival with radiation in absence to presence of compound at 2.86 mM preincubated for 1 hr followed by 6 to 29 Gy irradiation measured after 10 days by methylene blue staining-based cell counting method; type: functional
[20] = tested on: HCT-116; assay: Hypoxia radiosensitization activity in human HCT116 cells assessed as survival ratio by measuring ratio of cell survival with radiation in absence to presence of compound at 2.86 mM preincubated for 1 hr followed by 6 to 29 Gy irradiation measured after 10 days by methylene blue staining-based cell counting method relative to misonidazole; type: functional
[21] = tested on: HCT-116; assay: Hypoxia radiosensitization activity in human HCT116 cells assessed as sensitizer enhancement ratio by measuring ratio of radiation dose for 1% survival in absence to presence of compound at 2.76 mM preincubated for 1 hr followed by irradiation measured after 10 days by methylene blue staining-based cell counting method; type: functional
[22] = tested on: HCT-116; assay: Hypoxia radiosensitization activity in human HCT116 cells assessed as sensitizer enhancement ratio by measuring ratio of radiation dose for 1% survival in absence to presence of compound at 2.76 mM preincubated for 1 hr followed by irradiation measured after 10 days by methylene blue staining-based cell counting method relative to misonidazole; type: functional
[23] = tested on: HCT-116; assay: Hypoxia radiosensitization activity in human HCT116 cells assessed as survival ratio by measuring ratio of cell survival with radiation in absence to presence of compound at 2.76 mM preincubated for 1 hr followed by 6 to 29 Gy irradiation measured after 10 days by methylene blue staining-based cell counting method; type: functional
[24] = tested on: HCT-116; assay: Hypoxia radiosensitization activity in human HCT116 cells assessed as survival ratio by measuring ratio of cell survival with radiation in absence to presence of compound at 2.76 mM preincubated for 1 hr followed by 6 to 29 Gy irradiation measured after 10 days by methylene blue staining-based cell counting method relative to misonidazole; type: functional
[25] = tested on: HCT-116; assay: Hypoxia radiosensitization activity in human HCT116 cells assessed as sensitizer enhancement ratio by measuring ratio of radiation dose for 1% survival in absence to presence of compound at 0.82 mM preincubated for 1 hr followed by irradiation measured after 10 days by methylene blue staining-based cell counting method relative to misonidazole; type: functional
[26] = tested on: HCT-116; assay: Hypoxia radiosensitization activity in human HCT116 cells assessed as sensitizer enhancement ratio by measuring ratio of radiation dose for 1% survival in absence to presence of compound at 0.82 mM preincubated for 1 hr followed by irradiation measured after 10 days by methylene blue staining-based cell counting method; type: functional
[27] = tested on: HCT-116; assay: Hypoxia radiosensitization activity in human HCT116 cells assessed as survival ratio by measuring ratio of cell survival with radiation in absence to presence of compound at 0.82 mM preincubated for 1 hr followed by 6 to 29 Gy irradiation measured after 10 days by methylene blue staining-based cell counting method; type: functional
[28] = tested on: HCT-116; assay: Hypoxia radiosensitization activity in human HCT116 cells assessed as survival ratio by measuring ratio of cell survival with radiation in absence to presence of compound at 0.82 mM preincubated for 1 hr followed by 6 to 29 Gy irradiation measured after 10 days by methylene blue staining-based cell counting method relative to misonidazole; type: functional
[29] = tested on: HCT-116; assay: Hypoxia radiosensitization activity in human HCT116 cells assessed as survival ratio by measuring ratio of cell survival with radiation in absence to presence of compound at 0.7 mM preincubated for 1 hr followed by 6 to 29 Gy irradiation measured after 10 days by methylene blue staining-based cell counting method; type: functional
[30] = tested on: HCT-116; assay: Hypoxia radiosensitization activity in human HCT116 cells assessed as survival ratio by measuring ratio of cell survival with radiation in absence to presence of compound at 0.7 mM preincubated for 1 hr followed by 6 to 29 Gy irradiation measured after 10 days by methylene blue staining-based cell counting method relative to misonidazole; type: functional
[31] = tested on: HCT-116; assay: Hypoxia radiosensitization activity in human HCT116 cells assessed as sensitizer enhancement ratio by measuring ratio of radiation dose for 1% survival in absence to presence of compound at 2.32 mM preincubated for 1 hr followed by irradiation measured after 10 days by methylene blue staining-based cell counting method; type: functional
[32] = tested on: HCT-116; assay: Hypoxia radiosensitization activity in human HCT116 cells assessed as sensitizer enhancement ratio by measuring ratio of radiation dose for 1% survival in absence to presence of compound at 2.32 mM preincubated for 1 hr followed by irradiation measured after 10 days by methylene blue staining-based cell counting method relative to misonidazole; type: functional
[33] = tested on: HCT-116; assay: Hypoxia radiosensitization activity in human HCT116 cells assessed as survival ratio by measuring ratio of cell survival with radiation in absence to presence of compound at 2.32 mM preincubated for 1 hr followed by 6 to 29 Gy irradiation measured after 10 days by methylene blue staining-based cell counting method; type: functional
[34] = tested on: HCT-116; assay: Hypoxia radiosensitization activity in human HCT116 cells assessed as survival ratio by measuring ratio of cell survival with radiation in absence to presence of compound at 2.32 mM preincubated for 1 hr followed by 6 to 29 Gy irradiation measured after 10 days by methylene blue staining-based cell counting method relative to misonidazole; type: functional

Row | solubility [1] [mM] | Compound | IC50 [2] [µM] | Ratio IC50 [3] | Ratio [4] | Activity [10] | further results
1 | 24.4 (≈ 6.79 mg/mL) | COCCNS(=O)(=O)CCn1cncc1[N+](=O)[O-] | 4400 | 2.5 | 122 | Non-Toxic | Ratio [5]: 1.56; fold change (FC) [6]: 1.08; Ratio [7]: 26; fold change (FC) [8]: 2.23; Activity [9]: -450 mV
2 | 69.3 (≈ 18.3 mg/mL) | O=[N+]([O-])c1cncn1CCS(=O)(=O)NCCO | 5300 | 2 | 282 | Non-Toxic | Ratio [11]: 1.81; fold change (FC) [12]: 1.23; Ratio [13]: 163; fold change (FC) [14]: 12.1
3 | > 55.2 | Cc1ncc([N+](=O)[O-])n1CCS(=O)(=O)NCCCN1CCOCC1 | 2800 | 0.8 | 8 | Non-Toxic | Ratio [21]: 1.68; fold change (FC) [22]: 1.2; Ratio [23]: 28; fold change (FC) [24]: 3.96
4 | 46.8 (≈ 14.3 mg/mL) | Cc1ncc([N+](=O)[O-])n1CCS(=O)(=O)NCCN(C)C | 800 | 6 | 11 | Non-Toxic | fold change (FC) [25]: 1.06; Ratio [26]: 1.57; Ratio [27]: 14.9; fold change (FC) [28]: 1.51

The next lines start with the molecule.

Row | Compound | solubility [1] [mM] | IC50 [2] [µM] | Ratio IC50 [3] | Ratio [4] | Activity [10] | further results
5 | COCCNS(=O)(=O)Cn1cnc([N+](=O)[O-])c1 | – | – | – | – | Non-Toxic | Ratio [15]: 1.3; fold change (FC) [16]: 0.44
6 | Cc1ncc([N+](=O)[O-])n1CCS(=O)(=O)NCCN1CCCCC1 | – | – | – | – | Non-Toxic | Ratio [17]: 24; fold change (FC) [18]: 2.36
7 | COCCNS(=O)(=O)CCn1c([N+](=O)[O-])cnc1C | – | – | – | – | Non-Toxic | Ratio [19]: 4.8; fold change (FC) [20]: 0.58
8 | Cc1ncc([N+](=O)[O-])n1CCS(=O)(=O)NCCN1CCCC1 | – | – | – | – | Non-Toxic | Ratio [29]: 13.6; fold change (FC) [30]: 1.51
9 | O=[N+]([O-])c1cncn1CS(=O)(=O)NCCO | 23.7 (≈ 5.93 mg/mL) | 2300 | 4 | 181 | Non-Toxic | Ratio [31]: 1.81; fold change (FC) [32]: 1.28; Ratio [33]: 114; fold change (FC) [34]: 14.8
